# Test results reported in ChEMBL document CHEMBL3393033, “6-(Azaindol-2-yl)pyridine-3-sulfonamides as potent and selective inhibitors targeting hepatitis C virus NS4B” (Bioorg Med Chem Lett, 2015).
# Calls of active or inactive are those of the source. No cut-off for these calls is given here.
# Tests used:
# [1] = AUC (0 to 6 hrs) in Sprague-Dawley rat plasma at 10 mg/kg, po administered as single dose by LC-MS/MS analysis; format: ADME, organism-based; design: time < 6 hr, dose 10 mg/kg, route oral
# How it was run: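 Male Sprague Dawley rats (n = 2) were dosed once orally at 10 mg/kg. Compound was lyophilized from acetonitrile/water (1:1) and given as a suspension in 0.4% hydroxypropyl methylcellulose. Plasma was sampled at 30 min and at 1, 2, 3, 4 and 6 h post-dose for LC-MS/MS. AUC is over 0–6 h.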
# [2] = Ratio of plasma concentration in Sprague-Dawley rat at 10 mg/kg, po administered as single dose after 6 hrs to EC50 for genotype 1b Hepatitis C virus bicistronic replicon Con1 infected in human HuH7 cells; format: ADME, organism-based, Huh-7; design: dose 10 mg/kg, route oral; details: in vivo
# How it was run: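 Male Sprague Dawley rats (n = 2) received a single 10 mg/kg oral dose in 0.4% hydroxypropyl methylcellulose suspension. Plasma concentration at 6 h post-dose was measured by LC-MS/MS and divided by the Con1 1b replicon EC₅₀ from the Huh7 RT-PCR assay.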
# [3] = Ratio of drug level in liver to plasma Sprague-Dawley rat plasma at 10 mg/kg, po administered as single dose by LC-MS/MS analysis; format: ADME, organism-based; design: dose 10 mg/kg, route oral
# How it was run: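 Male Sprague Dawley rats (n = 2) received 10 mg/kg orally as a suspension in 0.4% hydroxypropyl methylcellulose, after lyophilization from acetonitrile/water (1:1). Liver and plasma concentrations were measured at 6 h post-dose by LC-MS/MS and expressed as a liver/plasma ratio.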
# [4] = AUC (0 to 24 hrs) in dog plasma at 2 mg/kg, po by LC-MS/MS analysis; format: ADME, organism-based, Canis lupus familiaris; design: time < 24 hr, dose 2 mg/kg, route oral
# How it was run: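 Male beagle dogs (n = 2) were dosed orally at 2 mg/kg. Compound was lyophilized from acetonitrile/water (1:1) and given as a suspension in 0.4% hydroxypropyl methylcellulose. Plasma was collected at 30 min and at 1, 2, 4, 8 and 24 h for LC-MS/MS.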
# [5] = Ratio of plasma concentration in po dosed dog at 8 hrs to EC50 for genotype 1b Hepatitis C virus bicistronic replicon Con1 infected in human Huh7 cells; format: ADME, organism-based, Huh-7; details: in vivo
# How it was run: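 Dogs: male beagles (n = 2) dosed orally at 2 mg/kg as a suspension in 0.4% hydroxypropyl methylcellulose. Plasma concentration at 8 h post-dose was measured by LC-MS/MS and divided by the replicon 1b EC₅₀.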
# [6] = Ratio of plasma concentration in po dosed monkey at 8 hrs to EC50 for genotype 1b Hepatitis C virus bicistronic replicon Con1 infected in human Huh7 cells; format: ADME, organism-based, Huh-7; details: in vivo
# How it was run: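 Monkeys: male cynomolgus (n = 2) dosed orally at 3 mg/kg as a suspension in 0.4% hydroxypropyl methylcellulose. Plasma level at 8 h post-dose was measured by LC-MS/MS and expressed relative to the replicon 1b EC₅₀.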
# Hepatitis C virus [7] = assay: Antiviral activity against genotype 1b Hepatitis C virus bicistronic replicon Con1 infected in human HuH7 cells after 3 days by RT-PCR analysis; format: functional, cell-based, Hepacivirus hominis; details: genotype 1b Con1, Huh-7, 72 h
# How it was run: (§1)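 Huh7 cells carrying a genotype 1b (Con1) bicistronic HCV replicon seeded at 5000 cells/well. Compound added at a final DMSO concentration of 0.5%, then incubated at 37°C for 3 days. Replicon RNA, and GAPDH RNA as the endogenous selectivity control, quantified by real-time RT-PCR. Values are the average of at least two independent determinations.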
# [8] = Toxicity in human HuH7 cells infected with genotype 1b Hepatitis C virus bicistronic replicon Con1 assessed as reduction in GAPDH RNA after 3 days by RT-PCR analysis; format: cell-based, Huh-7; how it was run: as §1
# [9] = AUC (0 to 24 hrs) in monkey at 3 mg/kg, po by LC-MS/MS analysis; details: cynomolgus monkey, plasma
# Hepacivirus hominis [10] = assay: Inhibition of Hepatitis C virus NS3 protease up to 10000 nM
# Hepacivirus hominis [11] = assay: Inhibition of Hepatitis C virus NS5B polymerase up to 10000 nM
# Hepatitis C virus [12] = assay: Antiviral activity against HCV genotype 1b Con1 replicon cells expressing NS4B F98C mutant grown under serial passage in presence of 1x to 30x EC90 level of compound assessed as reduction in replicon RNA levels relative to wild type HCV genotype 1b Con1; format: functional, Hepacivirus hominis
# Hepatitis C virus [13] = assay: Antiviral activity against HCV genotype 1b Con1 replicon cells expressing NS4B V105M mutant grown under serial passage in presence of 1x to 30x EC90 level of compound assessed as reduction in replicon RNA levels relative to wild type HCV genotype 1b Con1; format: functional, Hepacivirus hominis
AUC(0-t) at 6 h [1] [µM·h],Ratio [2],Kp [3],EC50 (Hepatitis C virus [7]) [nM],SMILES,IC50 at 3 days [8] [nM],other results
2.39,22,23,17,C[C@H](NS(=O)(=O)c1ccc(-c2c(C#N)c3cc(Cl)cnc3n2C2CCC2)nc1)C(F)(F)F,> 10000,AUC(0-t) at 24 h [4]: 4.08 µM·h; Ratio [5]: 12; Ratio [6]: 2; AUC(0-t) at 24 h [9]: 1.03 µM·h
,,,39,C[C@H](NS(=O)(=O)c1ccc(-c2c(C#N)c3cc(Cl)cnc3n2CC2CC2)nc1)C(F)(F)F,> 10000,
,,,87,Cc1cnc2c(c1)c(C#N)c(-c1ccc(S(=O)(=O)N[C@@H](C)C(F)(F)F)cc1)n2C1CCC1,> 10000,
,,,530,C[C@H](NS(=O)(=O)c1ccc(-c2c(C#N)c3cc(Cl)ncc3n2C2CCC2)nc1)C(F)(F)F,> 10000,
,,,300,COc1cnc2c(c1)c(C#N)c(-c1ccc(S(=O)(=O)N[C@@H](C)C(F)(F)F)cn1)n2CC1CC1,7900,
8.78,23,6,46,C[C@H](NS(=O)(=O)c1ccc(-c2c(C#N)c3cc(F)cnc3n2C2CCC2)nc1)C(F)(F)F,> 10000,
,,,1400,Cc1cc2c(C#N)c(-c3ccc(S(=O)(=O)N[C@@H](C)C(F)(F)F)cn3)n(C3CCC3)c2cn1,> 10000,
,,,150,COc1cnc2c(c1)c(C#N)c(-c1ccc(S(=O)(=O)N[C@@H](C)C(F)(F)F)cn1)n2C1CCCC1,> 10000,
10.2,32,11,40,C[C@H](NS(=O)(=O)c1ccc(-c2c(C#N)c3cc(C4CC4)cnc3n2C2CCC2)nc1)C(F)(F)F,> 10000,
,,,260,C[C@H](NS(=O)(=O)c1ccc(-c2c(C#N)c3cnc(Cl)cc3n2C2CCC2)nc1)C(F)(F)F,1310,
,,,970,C[C@H](NS(=O)(=O)c1ccc(-c2c(C#N)c3cnc(OC(F)F)nc3n2C2CCC2)nc1)C(F)(F)F,> 10000,
,,,700,C[C@H](NS(=O)(=O)c1ccc(-c2c(C#N)c3ccc(Cl)nc3n2C2CCC2)nc1)C(F)(F)F,6300,
,,,240,COc1ncc2c(C#N)c(-c3ccc(S(=O)(=O)N[C@@H](C)C(F)(F)F)cn3)n(C3CCC3)c2n1,> 10000,
,,,200,CCOc1cnc2c(c1)c(C#N)c(-c1ccc(S(=O)(=O)N[C@@H](C)C(F)(F)F)cn1)n2C1CCC1,> 10000,
,,,87,Cc1ccc2c(C#N)c(-c3ccc(S(=O)(=O)N[C@@H](C)C(F)(F)F)cn3)n(C3CCC3)c2n1,> 10000,
6.84,40,19,27,C[C@H](NS(=O)(=O)c1ccc(-c2c(C#N)c3cc(Cl)cnc3n2C2CCCC2)nc1)C(F)(F)F,> 10000,AUC(0-t) at 24 h [4]: 2.07 µM·h; Ratio [5]: 2; Ratio [6]: 0.3; AUC(0-t) at 24 h [9]: 0.29 µM·h
,,,217,C[C@H](NS(=O)(=O)c1ccc(-c2c(C#N)c3cccnc3n2C2CCC2)nc1)C(F)(F)F,> 10000,
6.92,55,9,13,Cc1cnc2c(c1)c(C#N)c(-c1ccc(S(=O)(=O)N[C@@H](C)C(F)(F)F)cn1)n2C1CCC1,> 10000,AUC(0-t) at 24 h [4]: 5.67 µM·h; Ratio [5]: 14; Ratio [6]: 1; AUC(0-t) at 24 h [9]: 0.641 µM·h
2.63,27,13,15,CCc1cnc2c(c1)c(C#N)c(-c1ccc(S(=O)(=O)N[C@@H](C)C(F)(F)F)cn1)n2C1CCC1,> 5160,
9.37,36,7,50,C[C@H](NS(=O)(=O)c1ccc(-c2c(C#N)c3cc(OC(F)F)cnc3n2C2CCC2)nc1)C(F)(F)F,> 10000,
,,,160,Cc1cnc2c(c1)c(C#N)c(-c1ncc(S(=O)(=O)N[C@@H](C)C(F)(F)F)cn1)n2C1CCC1,> 10000,
,,,2150,CCCOc1cnc2c(c1)c(C#N)c(-c1ccc(S(=O)(=O)N[C@@H](C)C(F)(F)F)cn1)n2C1CCC1,> 10000,
,,,94,C[C@H](NS(=O)(=O)c1ccc(-c2c(C#N)c3ncc(Cl)cc3n2C2CCC2)nc1)C(F)(F)F,2500,
,,,230,Cc1cc2c(cn1)c(C#N)c(-c1ccc(S(=O)(=O)N[C@@H](C)C(F)(F)F)cn1)n2C1CCC1,> 10000,
,,,7600,CC(C)Oc1cnc2c(c1)c(C#N)c(-c1ccc(S(=O)(=O)N[C@@H](C)C(F)(F)F)cn1)n2C1CCC1,> 10000,
5.83,503,44,2,C[C@H](NS(=O)(=O)c1ccc(-c2c(C#N)c3cc(C(F)(F)F)cnc3n2C2CCC2)nc1)C(F)(F)F,> 10000,AUC(0-t) at 24 h [4]: 8.16 µM·h; Ratio [5]: 125; Ratio [6]: 105; AUC(0-t) at 24 h [9]: 5.44 µM·h
,,,119,Cc1cnc2c(C#N)c(-c3ccc(S(=O)(=O)N[C@@H](C)C(F)(F)F)cn3)n(C3CCC3)c2c1,> 10000,
,,,960,COc1ccc2c(C#N)c(-c3ccc(S(=O)(=O)N[C@@H](C)C(F)(F)F)cn3)n(C3CCC3)c2n1,9700,

SMILES,AUC(0-t) at 6 h [1] [µM·h],Ratio [2],Kp [3],EC50 (Hepatitis C virus [7]) [nM],IC50 at 3 days [8] [nM],other results
COc1cnc2c(c1)c(C#N)c(-c1ccc(S(=O)(=O)N[C@@H](C)C(F)(F)F)cn1)n2C1CCC1,7.61,30,14,27,> 9000,AUC(0-t) at 24 h [4]: 4.18 µM·h; Ratio [5]: 6; Ratio [6]: 4; inhibition (Hepacivirus hominis [10]): inactive; inhibition (Hepacivirus hominis [11]): inactive; fold change (FC) (Hepatitis C virus [12]): 25; fold change (FC) (Hepatitis C virus [13]): 17; AUC(0-t) at 24 h [9]: 2.28 µM·h
